For one test, the system named is MT4. Description: Inhibition of cytopathic effect of HIV-1 strain RF in MT-4 cell culture. The settings on record: Homo sapiens. Type of test: functional, cell-based. In outline: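 MT-4 cells at 10^6 cells/mL in RPMI 1640 were infected with HIV-1 RF at moi 2×10^-3 (5×10^4 cells/well). Compound in Me2SO was diluted in 10-fold steps from 100 to 0.01 μg/mL. Cells were kept 7 days at 37 °C, 5% CO2, then given MTT for 60 min. Acidified 2-propanol was added and A540 read. EC50 for 50% inhibition of formazan conversion is the mean of duplicates; toxicity was assayed at the same concentrations.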
Background: Damage to the host cells serves as the signal in cytopathic effect assays.

Test [1] has as its system Human immunodeficiency virus 1. Description: Inhibitory effects on HIV-1 induced syncytium formation in C8166 cells. Type of test: functional, organism-based. To be noted: Human immunodeficiency virus 1, C8166. In outline:
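C8166 cells were infected with HIV-1 RF at moi 1×10^-3 and plated at 10^5 cells/well. Compound in Me2SO was serially diluted in RPMI 1640 from 50 to 0.05 μg/mL. Cells were kept 3–4 days at 37 °C, 5% CO2, and checked daily for syncytia. Syncytia were scored against untreated infected controls, and EC50 was calculated as 50% reduction of cytopathic effect.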

The target of test [2] is Human immunodeficiency virus type 1 protease (Human immunodeficiency virus 1, UniProt Q72874). The experiment in a line: Inhibitory activity against HIV-1 Protease. In outline:
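Buffer: 20 mM MES pH 6.0, 2 M NaCl, 5 mM DTT, 2 mM EDTA. Compounds in 25% Me2SO over a concentration range. Incubated 60 min at 37 °C with shaking, then filtered; released radioactivity counted by scintillation. IC50 from duplicate means, standardized to a reference-compound control.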

Where only a bound is given, the exact number is not on record here.

Broadly, the EC50 is the concentration that produces a half-maximal response. Low values mean a more potent agent, high ones a less potent agent. `CC1(C)S[C@H]([C@H](NC(=O)Cc2ccccc2)C(=O)NCc2ccccc2)N[C@H]1C(=O)NCCNC(=O)[C@@H]1N[C@@H]([C@H](NC(=O)Cc2ccccc2)C(=O)NCc2ccccc2)SC1(C)C`: the EC50 with MT4 came out at 290 nM; in test [1] it was 60 nM.

`COC(=O)[C@@H](NC(=O)Cc1ccccc1)[C@@H]1N[C@@H](C(=O)NCCNC(=O)[C@@H]2N[C@@H]([C@H](NC(=O)Cc3ccccc3)C(=O)OC)SC2(C)C)C(C)(C)S1` returned an EC50 with MT4 above 100000 nM.

Broadly, the IC50 is the concentration needed to halve the response being measured. Read a high IC50 as weaker potency. On to `CCNC(=O)[C@@H](NC(=O)CC(C)C)[C@@H]1N[C@@H](C(=O)NCCNC(=O)[C@@H]2N[C@@H]([C@H](NC(=O)CC(C)C)C(=O)NCC)SC2(C)C)C(C)(C)S1`, for which the IC50 in test [2] is 8.7 nM. In addition, the EC50 in the test with MT4 is above 100000 nM.

`CC1(C)S[C@H]([C@H](NC(=O)Cc2ccccc2)C(N)=O)N[C@H]1C(=O)NCCNC(=O)[C@@H]1N[C@@H]([C@H](NC(=O)Cc2ccccc2)C(N)=O)SC1(C)C` gave an EC50 in the test on MT4 above 100000 nM.

Regarding `CC1(C)S[C@H]([C@H](NC(=O)Cc2ccccc2)C(=O)NCc2ccccn2)N[C@H]1C(=O)NCCNC(=O)[C@@H]1N[C@@H]([C@H](NC(=O)Cc2ccccc2)C(=O)NCc2ccccn2)SC1(C)C`, the IC50 in test [2] is 11 nM. The same molecule displayed an EC50 with MT4 of 80000 nM.

The molecule `CC1(C)S[C@H]([C@H](NC(=O)Cc2ccccn2)C(=O)NCc2ccc(Cl)cc2)N[C@H]1C(=O)NCCNC(=O)[C@@H]1N[C@@H]([C@H](NC(=O)Cc2ccccn2)C(=O)NCc2ccc(Cl)cc2)SC1(C)C` yielded an IC50 in test [2] of 7.5 nM. In addition, the EC50 in the test with MT4 was found to be 1900 nM.

For the molecule `CCNC(=O)[C@@H](NC(=O)c1ccccc1Cc1ccccc1)[C@@H]1N[C@@H](C(=O)NCCNC(=O)[C@@H]2N[C@@H]([C@H](NC(=O)c3ccccc3Cc3ccccc3)C(=O)NCC)SC2(C)C)C(C)(C)S1`, the midpoint of inhibition in test [2], the IC50, lay at 72 nM. Moreover, in the test on MT4, the EC50 was above 100000 nM.

For `CC1(C)S[C@H]([C@H](NC(=O)Cc2ccccc2)C(=O)OCc2ccccc2)N[C@H]1C(=O)NCCNC(=O)[C@@H]1N[C@@H]([C@H](NC(=O)Cc2ccccc2)C(=O)OCc2ccccc2)SC1(C)C`, the IC50 in test [2] came to 75 nM. The EC50 in the test on MT4 is above 100000 nM.

In test [2], `CCNC(=O)[C@@H](NC(=O)/C=C\c1ccccc1)[C@@H]1N[C@@H](C(=O)NCCNC(=O)[C@@H]2N[C@@H]([C@H](NC(=O)/C=C\c3ccccc3)C(=O)NCC)SC2(C)C)C(C)(C)S1` yielded an IC50 of 2.9 nM. Besides, the EC50 in the test with MT4 worked out at 3200 nM.

In test [2], `CCNC(=O)[C@@H](NC(=O)c1ccccc1Oc1ccccc1)[C@@H]1N[C@@H](C(=O)NCCNC(=O)[C@@H]2N[C@@H]([C@H](NC(=O)c3ccccc3Oc3ccccc3)C(=O)NCC)SC2(C)C)C(C)(C)S1` displayed a half-inhibitory concentration (IC50) of 160 nM. This molecule displayed an EC50 in the test with MT4 above 100000 nM.

`CC(C)(C)OC(=O)CNC(=O)[C@@H](NC(=O)Cc1ccccc1)[C@@H]1N[C@@H](C(=O)NCCNC(=O)[C@@H]2N[C@@H]([C@H](NC(=O)Cc3ccccc3)C(=O)NCC(=O)OC(C)(C)C)SC2(C)C)C(C)(C)S1` had an IC50 in test [2] of 21 nM. Also, the midpoint of the response with MT4, the EC50, lay at 2700 nM.

`CC1(C)S[C@H](CNC(=O)Cc2ccccc2)N[C@H]1C(=O)NCCNC(=O)[C@@H]1N[C@@H](CNC(=O)Cc2ccccc2)SC1(C)C` showed an IC50 in test [2] of 7800 nM.

In the case of `CCNC(=O)[C@@H](NC(=O)Cc1ccc(O)cc1)[C@@H]1N[C@@H](C(=O)NCCNC(=O)[C@@H]2N[C@@H]([C@H](NC(=O)Cc3ccc(O)cc3)C(=O)NCC)SC2(C)C)C(C)(C)S1`, the IC50 in test [2] was above 12000 nM.

As to `CC1(C)S[C@H]([C@@H](CO)NC(=O)Cc2ccccc2)N[C@H]1C(=O)NCCNC(=O)[C@@H]1N[C@@H]([C@@H](CO)NC(=O)Cc2ccccc2)SC1(C)C`, the IC50 in test [2] is 140 nM. Also, in the test on MT4, the EC50 was above 100000 nM.

`CC1(C)S[C@H]([C@H](NC(=O)Cc2ccccc2)C(=O)NCC(=O)O)N[C@H]1C(=O)NCCNC(=O)[C@@H]1N[C@@H]([C@H](NC(=O)Cc2ccccc2)C(=O)NCC(=O)O)SC1(C)C`: the IC50 in test [2] was found to be 39 nM. The EC50 in the test with MT4 was above 100000 nM.

`CC(C)(C)NC(=O)[C@@H]1C[C@@H]2CCCC[C@@H]2CN1C[C@@H](O)[C@H](Cc1ccccc1)NC(=O)[C@H](CC(N)=O)NC(=O)c1ccc2ccccc2n1`: the results for the EC50 (with MT4; in test [1]) were 4 nM and 0.6 nM, respectively.

Molecule `CCNC(=O)[C@@H](NC(=O)Cc1ccccc1)[C@@H]1N[C@@H](C(=O)NCCNC(=O)[C@@H]2N[C@@H]([C@H](NC(=O)Cc3ccccc3)C(=O)NCC)SC2(C)C)C(C)(C)S1` returned an IC50 in test [2] of 1300 nM.

In test [2], `CC(C)(C)OC(=O)CNC(=O)[C@@H](NC(=O)c1ccccc1-c1ccccc1)[C@@H]1N[C@@H](C(=O)NCCNC(=O)[C@@H]2N[C@@H]([C@H](NC(=O)c3ccccc3-c3ccccc3)C(=O)NCC(=O)OC(C)(C)C)SC2(C)C)C(C)(C)S1` yielded an IC50 of 4.1 nM. In addition, the EC50 in the test with MT4 stood at 1600 nM.

Turning to `CN(Cc1ccccc1)C(=O)[C@@H](NC(=O)Cc1ccccc1)[C@@H]1N[C@@H](C(=O)NCCNC(=O)[C@@H]2N[C@@H]([C@H](NC(=O)Cc3ccccc3)C(=O)N(C)Cc3ccccc3)SC2(C)C)C(C)(C)S1`, the IC50 in test [2] came to 820 nM.

`CCNC(=O)[C@@H](N)[C@@H]1N[C@@H](C(=O)NCCNC(=O)[C@@H]2N[C@@H]([C@H](N)C(=O)NCC)SC2(C)C)C(C)(C)S1` registered an IC50 in test [2] of 120000 nM.

In test [2], `CCNC(=O)[C@@H](NC(=O)c1ccccc1)[C@@H]1N[C@@H](C(=O)NCCNC(=O)[C@@H]2N[C@@H]([C@H](NC(=O)c3ccccc3)C(=O)NCC)SC2(C)C)C(C)(C)S1` showed an IC50 of 390 nM.

`CC1(C)S[C@H]([C@@H](COC(=O)c2ccccc2)NC(=O)Cc2ccccc2)N[C@H]1C(=O)NCCNC(=O)[C@@H]1N[C@@H]([C@@H](COC(=O)c2ccccc2)NC(=O)Cc2ccccc2)SC1(C)C` gave an IC50 in test [2] of 70 nM.

Consider `CC1(C)S[C@H]([C@H](NC(=O)Cc2ccccn2)C(=O)NCc2ccccc2)N[C@H]1C(=O)NCCNC(=O)[C@@H]1N[C@@H]([C@H](NC(=O)Cc2ccccn2)C(=O)NCc2ccccc2)SC1(C)C`, for which, in test [2], it took 0.55 nM to reach half-maximal inhibition (IC50). This molecule also had an EC50 with MT4 above 10000 nM.

Molecule `CCNC(=O)[C@@H](NC(=O)c1c(-c2ccccc2)noc1C)[C@@H]1N[C@@H](C(=O)NCCNC(=O)[C@@H]2N[C@@H]([C@H](NC(=O)c3c(-c4ccccc4)noc3C)C(=O)NCC)SC2(C)C)C(C)(C)S1` registered an IC50 in test [2] of 5.4 nM. This molecule also showed an EC50 in the test with MT4 of 2500 nM.

As to `CC1(C)S[C@H]([C@H](NC(=O)Cc2ccccc2)C(=O)N(CCO)CCO)N[C@H]1C(=O)NCCNC(=O)[C@@H]1N[C@@H]([C@H](NC(=O)Cc2ccccc2)C(=O)N(CCO)CCO)SC1(C)C`, the IC50 in test [2] was 840 nM.

`CCNC(=O)[C@@H](NC(=O)Cc1ccccc1)[C@@H]1N[C@@H](C(=O)NCCNC(=O)[C@@H]2N[C@@H](CNC(=O)Cc3ccccc3)SC2(C)C)C(C)(C)S1` had an IC50 in test [2] of 35 nM. The molecule also displayed an EC50 with MT4 above 100000 nM.

In test [2], `CCNC(=O)[C@@H](NC(=O)Cc1ccccc1)[C@@H]1N[C@@H](C(=O)NCCNC(=O)[C@@H]2NCSC2(C)C)C(C)(C)S1` yielded an IC50 of 8800 nM.

For the molecule `CC1(C)S[C@H]([C@H](NC(=O)Cc2ccccc2)C(=O)NCCO)N[C@H]1C(=O)NCCNC(=O)[C@@H]1N[C@@H]([C@H](NC(=O)Cc2ccccc2)C(=O)NCCO)SC1(C)C`, in test [2], the IC50 came out at 40 nM. For the same molecule, the EC50 in the test with MT4 was above 100000 nM.

As to `CC1(C)S[C@H]([C@H](NC(=O)c2ccccc2-c2ccccc2)C(=O)NCC(=O)O)N[C@H]1C(=O)NCCNC(=O)[C@@H]1N[C@@H]([C@H](NC(=O)c2ccccc2-c2ccccc2)C(=O)NCC(=O)O)SC1(C)C`, in test [2], the IC50 turned out to be 39 nM. This molecule also displayed an EC50 in the test on MT4 above 100000 nM.

`CCNC(=O)[C@@H](NC(=O)c1ccccc1Nc1ccccc1)[C@@H]1N[C@@H](C(=O)NCCNC(=O)[C@@H]2N[C@@H]([C@H](NC(=O)c3ccccc3Nc3ccccc3)C(=O)NCC)SC2(C)C)C(C)(C)S1`: the midpoint of inhibition in test [2], the IC50, lay at 4800 nM.

The molecule `CCNC(=O)[C@@H](NC(=O)Cc1ccccn1)[C@@H]1N[C@@H](C(=O)NCCNC(=O)[C@@H]2N[C@@H]([C@H](NC(=O)Cc3ccccn3)C(=O)NCC)SC2(C)C)C(C)(C)S1` came in with an IC50 in test [2] of 19 nM. Also, the EC50 with MT4 is above 100000 nM.

In test [2], `CC1(C)S[C@H]([C@H](NC(=O)Cc2ccccc2)C(=O)NCC(F)(F)F)N[C@H]1C(=O)NCCNC(=O)[C@@H]1N[C@@H]([C@H](NC(=O)Cc2ccccc2)C(=O)NCC(F)(F)F)SC1(C)C` registered an IC50 of 4.4 nM. Also, the EC50 in the test with MT4 is 280 nM; in test [1] it was 220 nM.

In turn, `CC1(C)S[C@H]([C@H](NC(=O)c2ccccc2-c2ccccc2)C(=O)NCc2ccccc2)N[C@H]1C(=O)NCCNC(=O)[C@@H]1N[C@@H]([C@H](NC(=O)c2ccccc2-c2ccccc2)C(=O)NCc2ccccc2)SC1(C)C` showed an IC50 in test [2] of 7.5 nM. For the same molecule, the figures for the EC50 (with MT4; in test [1]) were 110 nM and 130 nM, respectively.

`CCNC(=O)[C@@H](NC(=O)Cc1ccc2ccccc2c1)[C@@H]1N[C@@H](C(=O)NCCNC(=O)[C@@H]2N[C@@H]([C@H](NC(=O)Cc3ccc4ccccc4c3)C(=O)NCC)SC2(C)C)C(C)(C)S1` gave an IC50 in test [2] of 820 nM.

As to `Cc1cn([C@H]2C[C@H](N=[N+]=[N-])[C@@H](CO)O2)c(=O)[nH]c1=O` [ZIDOVUDINE], the EC50 amounted to 20 nM in the test with MT4 and 30 nM in test [1].

For the origin of these results see ChEMBL document CHEMBL1126854, “A series of penicillin derived C2-symmetric inhibitors of HIV-1 proteinase: synthesis, mode of interaction, and structure-activity relationships” (J Med Chem, 1993).
